Measured values as given in ChEMBL document CHEMBL4052792, “3-Hydroxykynurenine, a Tryptophan Metabolite Generated during the Infection, Is Active Against Trypanosoma cruzi” (ACS Med Chem Lett, 2017).
The source made the active and inactive calls. The rule behind the calls is not given here.

Tests used:
Trypanosoma cruzi [1] = assay: (§1) Trypanocidal activity against Trypanosoma cruzi Tulahuen amastigotes infected in BALB/C mouse bone marrow derived macrophages assessed as endocytic index at 20 uM treated for 24 hrs followed by compound washout measured after 48 hrs by immunofluorescence assay (reference value: 213.66 +/- 58.79); format: functional
Jurkat [2] = assay: Cytotoxicity against human Jurkat cells assessed as reduction in cell viability at 0.2 to 2000 uM after 24 hrs by trypan blue exclusion assay; format: cell-based
How it was run: (§2)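 Mammalian cells (human PBMC, Swan 71, Jurkat; bone marrow-derived macrophages; J774) were exposed to 3-HK at 0.2 to 2000 μM for 24 h. Viability was then scored by trypan blue exclusion.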

[3] = Induction of apoptosis in BALB/C mouse BMDM assessed as cells with hypodiploid DNA content at 200 uM after 24 hrs by FITC/propidium iodide staining based flow cytometric analysis (reference value: 29.9%); format: functional
PBMC = assay: Cytotoxicity against human PBMC assessed as reduction in cell viability at 1200 to 2000 uM after 48 hrs by trypan blue exclusion assay; format: cell-based
How it was run: (§3)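 Human PBMC and Jurkat cells were treated for 48 h with a range of 3-HK concentrations or left untreated. Viable cells were counted under light microscopy by trypan blue exclusion. Data are means ± SD of four independent experiments.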

Trypanosoma cruzi [4] = assay: as §1, with “parasite infected macrophages” for “endocytic index”, “2000” for “20”, “26.84” for “213.66”, “7.81%)” for “58.79)”; format: functional
Trypanosoma cruzi [5] = assay: Induction of mitochondrial membrane potential reduction in Trypanosoma cruzi Tulahuen trypomastigotes up to 4000 uM after 24 hrs by Rh123/propidium iodide staining-based flow cytometric analysis (reference value: 3.25 +/- 1.66%); format: functional; parameters: scale not given: the % may be the effect or the level left
How it was run: (§4)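 Trypomastigotes were treated with 3-HK for 24 h at 37 °C, then incubated with PI plus Rh123. Rh123 fluorescence was read by flow cytometry in PI-negative (live) parasites. The depolarized fraction was taken as the low-fluorescence M2 population. Index of variation = (treated median − control median)/control median. Three experiments were run.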

Trypanosoma cruzi [6] = assay: Reduction of mitochondrial membrane potential in Trypanosoma cruzi Tulahuen trypomastigotes after 24 hrs by Rh123/PI staining-based flow cytometric analysis; format: functional; how it was run: as §4
[7] = Cytotoxicity against BALB/C mouse BMDM assessed as reduction in cell viability at 0.2 to 2000 uM after 24 hrs by trypan blue exclusion assay; format: cell-based; how it was run: as §2
Trypanosoma cruzi [8] = assay: Trypanocidal activity against Trypanosoma cruzi Tulahuen trypomastigotes assessed as increase in parasite death up to 72 hrs by trypan blue assay; format: functional
How it was run: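 Bloodstream trypomastigotes were incubated at 37 °C in culture medium alone or with increasing doses for 24, 48 and 72 h. Parasite death was scored as percentage by trypan blue exclusion. Results are means ± SD of three independent experiments.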

Trypanosoma cruzi [9] = assay: as §1, with “parasite infected macrophages” for “endocytic index”, “200” for “20”, “26.84” for “213.66”, “7.81%)” for “58.79)”; format: functional
Trypanosoma cruzi [10] = assay: Trypanocidal activity against Trypanosoma cruzi Tulahuen trypomastigotes in culture medium after 48 hrs by trypan blue assay
[11] = Induction of apoptosis in BALB/C mouse BMDM assessed as cells with hypodiploid DNA content at 1200 uM after 24 hrs by FITC/propidium iodide staining based flow cytometric analysis (reference value: 29.9%); format: functional
Trypanosoma cruzi [12] = assay: (§5) Trypanocidal activity against Trypanosoma cruzi Tulahuen amastigotes infected in BALB/C mouse bone marrow derived macrophages assessed as endocytic index at 2 uM treated for 24 hrs followed by compound washout measured after 48 hrs by immunofluorescence assay (reference value: 213.66 +/- 58.79); format: functional
Trypanosoma cruzi [13] = assay: (§6) Trypanocidal activity against Trypanosoma cruzi Tulahuen amastigotes infected in BALB/C mouse bone marrow derived macrophages assessed as endocytic index at 1200 uM treated for 24 hrs followed by compound washout measured after 48 hrs by immunofluorescence assay (reference value: 213.66 +/- 58.79); format: functional
Trypanosoma cruzi [14] = assay: as §6, with “parasite infected macrophages” for “endocytic index”, “26.84” for “213.66”, “7.81%)” for “58.79)”; format: functional
Trypanosoma cruzi [15] = assay: Trypanostatic activity against Trypanosoma cruzi Tulahuen amastigotes infected in BALB/C mouse bone marrow derived macrophages assessed as swollen mitochondrion at 20 uM after 24 hrs by transmission electron microscopic analysis; format: functional
How it was run: (§7)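 Bone marrow-derived macrophages were infected for 24 h, then exposed to 20 μM for 24 h or left untreated. Intracellular amastigote ultrastructure was examined by transmission electron microscopy, covering mitochondrion, nucleus, kinetoplast, flagellum, flagellar pocket, subpellicular microtubules and cytoplasmic structures.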

Trypanosoma cruzi [16] = assay: Trypanocidal activity against Trypanosoma cruzi Tulahuen amastigotes infected in BALB/C mouse bone marrow derived macrophages assessed as endocytic index at 200 uM treated for 24 hrs followed by compound washout measured after 48 hrs by immunofluorescence assay (reference value: 213.66 +/- 58.79); format: functional
Trypanosoma cruzi [17] = assay: Trypanocidal activity against Trypanosoma cruzi Tulahuen trypomastigotes infected in mouse whole blood assessed as viable trypomastigote cells at 20 uM after 96 hrs by trypan blue assay relative to control; format: functional
How it was run: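 Trypomastigotes were exposed to 20 μM in 100% whole blood at 37 °C. Viable parasites were counted after 24, 48, 72 and 96 h. Results are means ± SD of three independent experiments.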

Trypanosoma cruzi [18] = assay: Trypanostatic activity against Trypanosoma cruzi Tulahuen amastigotes infected in BALB/C mouse bone marrow derived macrophages assessed as effect on flagellar pocket at 20 uM after 24 hrs by transmission electron microscopic analysis; format: functional; how it was run: as §7
Trypanosoma cruzi [19] = assay: Induction of mitochondrial membrane depolarization in Trypanosoma cruzi Tulahuen trypomastigotes at 2000 uM after 24 hrs by Rh123/propidium iodide staining-based flow cytometric analysis (reference value: 3.25 +/- 1.66%); format: functional; how it was run: as §4
Trypanosoma cruzi [20] = assay: Trypanostatic activity against Trypanosoma cruzi Tulahuen amastigotes infected in BALB/C mouse bone marrow derived macrophages assessed as effect in subpelicullar microtubules at 20 uM after 24 hrs by transmission electron microscopic analysis; format: functional; how it was run: as §7
Trypanosoma cruzi [21] = assay: Trypanostatic activity against Trypanosoma cruzi Tulahuen amastigotes infected in BALB/C mouse bone marrow derived macrophages assessed as effect on flagellum structure at 20 uM after 24 hrs by transmission electron microscopic analysis; format: functional; how it was run: as §7
Trypanosoma cruzi [22] = assay: as §1, with “parasite infected macrophages” for “endocytic index”, “1500” for “20”, “26.84” for “213.66”, “7.81%)” for “58.79)”; format: functional
[23] = Induction of apoptosis in BALB/C mouse BMDM assessed as cells with hypodiploid DNA content at 2000 uM after 24 hrs by FITC/propidium iodide staining based flow cytometric analysis (reference value: 29.9%); format: functional
Trypanosoma cruzi [24] = assay: as §5, with “parasite infected macrophages” for “endocytic index”, “26.84” for “213.66”, “7.81%)” for “58.79)”; format: functional
J774 = assay: Cytotoxicity against mouse J774 assessed as reduction in cell viability at 0.2 to 2000 uM after 24 hrs by trypan blue exclusion assay; format: cell-based; settings: j774, 24 h; how it was run: as §2
Jurkat [25] = assay: Cytotoxicity against human Jurkat cells assessed as reduction in cell viability at 1200 to 2000 uM after 48 hrs by trypan blue exclusion assay; format: cell-based; how it was run: as §3
Trypanosoma cruzi [26] = assay: as §1, with “parasite infected macrophages” for “endocytic index”, “0.2” for “20”, “26.84” for “213.66”, “7.81%)” for “58.79)”; format: functional

Nc1c(O)cccc1C(=O)C[C@H](N)C(=O)O
Activity (Trypanosoma cruzi [1]): 51.74
Activity (Jurkat [2]): Non-Toxic
Activity [3]: 35.4%
Activity (PBMC): Toxic
Activity (Trypanosoma cruzi [4]): 16.31%
Activity (Trypanosoma cruzi [5]): 8 - 12%
Activity (Trypanosoma cruzi [6]): Dose-dependent effect
Activity [7]: Non-Toxic
Activity (Trypanosoma cruzi [8]): Dose-dependent effect
Activity (Trypanosoma cruzi [9]): 7.76%
IC50 (Trypanosoma cruzi [10]): 200 µM
Activity [11]: 26.3%
Activity (Trypanosoma cruzi [12]): 60.59
Activity (Trypanosoma cruzi [13]): 106.06
Activity (Trypanosoma cruzi [14]): 14.83%
Activity (Trypanosoma cruzi [15]): Active
Activity (Trypanosoma cruzi [16]): 51.43
Activity (Trypanosoma cruzi [17]): 50%
Activity (Trypanosoma cruzi [18]): inactive
Activity (Trypanosoma cruzi [19]): 12.1%
Activity (Trypanosoma cruzi [20]): inactive
Activity (Trypanosoma cruzi [21]): inactive
Activity (Trypanosoma cruzi [22]): 18.07%
Activity [23]: 26.4%
Activity (Trypanosoma cruzi [24]): 12.4%
Activity (J774): Non-Toxic
Activity (Jurkat [25]): Toxic
Activity (Trypanosoma cruzi [26]): 10.85%
